# System: U2OS
# Assay: Multiplex assay against U2OS
# Type: toxicity, cell-based
# Conditions: human
# Outline: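 Per cents of healthy-nucleus cells form the tubulin, mitochondrial-mass and membrane-permeability phenotype values. Live cells were stained at seeding with Hoechst33342, BioTracker Green Microtubule Cytoskeleton Dye, MitoTracker Red and Annexin V Alexa Fluor 680. After compound addition they were imaged on a CQ1 microscope at 37°C and 5% CO2, and CellPathfinder machine-learning gating split them into Hoechst high-intensity objects or normal cells, normal cells into healthy, pyknosed or fragmented nuclei, and pyknosed cells into mitotic or apoptotic.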
# [1] = 12 h, 1 µM, compound concentration 1 uM, replicate 1
# [2] = 12 h, 1 µM, compound concentration 1 uM, replicate 2
# [3] = 12 h, 10 µM, compound concentration 10 uM, replicate 1
# [4] = 12 h, 10 µM, compound concentration 10 uM, replicate 2
# [5] = 24 h, 1 µM, compound concentration 1 uM, replicate 1
# [6] = 24 h, 1 µM, compound concentration 1 uM, replicate 2
# [7] = 24 h, 10 µM, compound concentration 10 uM, replicate 1
# [8] = 24 h, 10 µM, compound concentration 10 uM, replicate 2
# [9] = 48 h, 1 µM, compound concentration 1 uM, replicate 1
# [10] = 48 h, 1 µM, compound concentration 1 uM, replicate 2
# [11] = 48 h, 10 µM, compound concentration 10 uM, replicate 1
# [12] = 48 h, 10 µM, compound concentration 10 uM, replicate 2
compound,measurement,setting,value
CCc1nn2c(C)cc(C)nc2c1Cc1ccc(-c2nnc(C3CCNCC3)o2)cc1,Population Apoptotic (%),[1],42%
same,Population Fragmented Nuclei (%),[1],28%
same,Population Healthy Nuclei (%),[1],60%
same,Population Hoechst High Intensity Objects (%),[1],3%
same,Population Membrane Permeable-Phenotype (%),[1],12%
same,Population Mitochondria Different-Phenotype (%),[1],10%
same,Population Mitotic Cells (%),[1],57%
same,Population Normal (%),[1],96%
same,Population Pyknosed Nuclei (%),[1],10%
same,Population Tubulin-Different-Phenotype (%),[1],11%
same,Total Cell Count,[1],251
same,Population Apoptotic (%),[2],85%
same,Population Fragmented Nuclei (%),[2],9%
same,Population Healthy Nuclei (%),[2],84%
same,Population Hoechst High Intensity Objects (%),[2],2%
same,Population Membrane Permeable-Phenotype (%),[2],14%
same,Population Mitochondria Different-Phenotype (%),[2],17%
same,Population Mitotic Cells (%),[2],14%
same,Population Normal (%),[2],97%
same,Population Pyknosed Nuclei (%),[2],6%
same,Population Tubulin-Different-Phenotype (%),[2],4%
same,Total Cell Count,[2],110
same,Population Apoptotic (%),[3],68%
same,Population Fragmented Nuclei (%),[3],24%
same,Population Healthy Nuclei (%),[3],55%
same,Population Hoechst High Intensity Objects (%),[3],5%
same,Population Membrane Permeable-Phenotype (%),[3],26%
same,Population Mitochondria Different-Phenotype (%),[3],43%
same,Population Mitotic Cells (%),[3],31%
same,Population Normal (%),[3],94%
same,Population Pyknosed Nuclei (%),[3],20%
same,Population Tubulin-Different-Phenotype (%),[3],28%
same,Total Cell Count,[3],214
same,Population Apoptotic (%),[4],77%
same,Population Fragmented Nuclei (%),[4],8%
same,Population Healthy Nuclei (%),[4],76%
same,Population Hoechst High Intensity Objects (%),[4],2%
same,Population Membrane Permeable-Phenotype (%),[4],30%
same,Population Mitochondria Different-Phenotype (%),[4],62%
same,Population Mitotic Cells (%),[4],22%
same,Population Normal (%),[4],97%
same,Population Pyknosed Nuclei (%),[4],14%
same,Population Tubulin-Different-Phenotype (%),[4],44%
same,Total Cell Count,[4],129
same,Population Apoptotic (%),[5],80%
same,Population Fragmented Nuclei (%),[5],26%
same,Population Healthy Nuclei (%),[5],63%
same,Population Hoechst High Intensity Objects (%),[5],2%
same,Population Membrane Permeable-Phenotype (%),[5],4%
same,Population Mitochondria Different-Phenotype (%),[5],6%
same,Population Mitotic Cells (%),[5],20%
same,Population Normal (%),[5],97%
same,Population Pyknosed Nuclei (%),[5],10%
same,Population Tubulin-Different-Phenotype (%),[5],3%
same,Total Cell Count,[5],296
same,Population Apoptotic (%),[6],87%
same,Population Fragmented Nuclei (%),[6],13%
same,Population Healthy Nuclei (%),[6],80%
same,Population Hoechst High Intensity Objects (%),[6],3%
same,Population Membrane Permeable-Phenotype (%),[6],7%
same,Population Mitochondria Different-Phenotype (%),[6],12%
same,Population Mitotic Cells (%),[6],12%
same,Population Normal (%),[6],96%
same,Population Pyknosed Nuclei (%),[6],6%
same,Total Cell Count,[6],130
same,Population Apoptotic (%),[7],77%
same,Population Fragmented Nuclei (%),[7],24%
same,Population Healthy Nuclei (%),[7],55%
same,Population Hoechst High Intensity Objects (%),[7],3%
same,Population Membrane Permeable-Phenotype (%),[7],9%
same,Population Mitochondria Different-Phenotype (%),[7],40%
same,Population Mitotic Cells (%),[7],22%
same,Population Normal (%),[7],96%
same,Population Pyknosed Nuclei (%),[7],19%
same,Population Tubulin-Different-Phenotype (%),[7],7%
same,Total Cell Count,[7],236
same,Population Apoptotic (%),[8],71%
same,Population Fragmented Nuclei (%),[8],15%
same,Population Healthy Nuclei (%),[8],71%
same,Population Membrane Permeable-Phenotype (%),[8],16%
same,Population Mitochondria Different-Phenotype (%),[8],61%
same,Population Mitotic Cells (%),[8],28%
same,Population Pyknosed Nuclei (%),[8],13%
same,Population Tubulin-Different-Phenotype (%),[8],28%
same,Total Cell Count,[8],163
same,Population Apoptotic (%),[9],90%
same,Population Fragmented Nuclei (%),[9],17%
same,Population Healthy Nuclei (%),[9],71%
same,Population Hoechst High Intensity Objects (%),[9],2%
same,Population Membrane Permeable-Phenotype (%),[9],6%
same,Population Mitochondria Different-Phenotype (%),[9],2%
same,Population Mitotic Cells (%),[9],10%
same,Population Normal (%),[9],97%
same,Population Pyknosed Nuclei (%),[9],10%
same,Population Tubulin-Different-Phenotype (%),[9],4%
same,Total Cell Count,[9],376
same,Population Apoptotic (%),[10],85%
same,Population Fragmented Nuclei (%),[10],12%
same,Population Healthy Nuclei (%),[10],72%
same,Population Membrane Permeable-Phenotype (%),[10],7%
same,Population Mitochondria Different-Phenotype (%),[10],6%
same,Population Mitotic Cells (%),[10],14%
same,Population Pyknosed Nuclei (%),[10],14%
same,Total Cell Count,[10],187
same,Population Apoptotic (%),[11],82%
same,Population Fragmented Nuclei (%),[11],24%
same,Population Healthy Nuclei (%),[11],55%
same,Population Hoechst High Intensity Objects (%),[11],2%
same,Population Membrane Permeable-Phenotype (%),[11],10%
same,Population Mitochondria Different-Phenotype (%),[11],29%
same,Population Mitotic Cells (%),[11],17%
same,Population Normal (%),[11],97%
same,Population Pyknosed Nuclei (%),[11],19%
same,Population Tubulin-Different-Phenotype (%),[11],3%
same,Total Cell Count,[11],290
same,Population Apoptotic (%),[12],75%
same,Population Fragmented Nuclei (%),[12],12%
same,Population Healthy Nuclei (%),[12],71%
same,Population Membrane Permeable-Phenotype (%),[12],22%
same,Population Mitochondria Different-Phenotype (%),[12],31%
same,Population Mitotic Cells (%),[12],24%
same,Population Pyknosed Nuclei (%),[12],15%
same,Population Tubulin-Different-Phenotype (%),[12],18%
same,Total Cell Count,[12],219
